The source made the active and inactive calls. The calls are words filed in the database; no cut-off is given here.
Key:
[1] = molecular target: T1, Neuronal acetylcholine receptor; alpha4/beta2 (Homo sapiens) (UniProt P17787+P43681); assay: Antagonist activity at alpha4beta2 nAChR (unknown origin) transfected in HEK cells assessed as decrease in epibatidine-induced intracellular calcium release incubated for 30 mins by FRET assay
[2] = molecular target: T2, Neuronal acetylcholine receptor subunit alpha-7 (Homo sapiens, UniProt P36544); assay: Agonist activity at human alpha7 nAChR transfected in HEK cells assessed as increase in intracellular calcium release incubated for 30 mins in presence of PNU-120596 by FRET assay; type: cell-based
T2 sequence (P36544 whole entry): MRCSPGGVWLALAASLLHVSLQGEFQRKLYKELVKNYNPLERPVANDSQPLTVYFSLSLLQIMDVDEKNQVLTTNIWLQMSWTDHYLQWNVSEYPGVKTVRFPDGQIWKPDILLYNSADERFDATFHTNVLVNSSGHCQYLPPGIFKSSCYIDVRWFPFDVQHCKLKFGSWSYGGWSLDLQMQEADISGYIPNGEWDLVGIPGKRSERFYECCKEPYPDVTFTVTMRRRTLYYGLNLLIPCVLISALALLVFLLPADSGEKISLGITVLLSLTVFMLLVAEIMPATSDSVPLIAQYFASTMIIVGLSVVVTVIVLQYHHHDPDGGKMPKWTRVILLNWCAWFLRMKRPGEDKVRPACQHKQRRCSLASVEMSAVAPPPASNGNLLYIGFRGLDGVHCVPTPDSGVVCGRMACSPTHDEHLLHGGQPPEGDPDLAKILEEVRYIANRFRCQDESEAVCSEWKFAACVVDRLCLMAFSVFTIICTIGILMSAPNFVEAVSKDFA
How it was run: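 HEK cell line stably expressing α7 nAChR and the CNiFER (TN-XXL) biosensor, grown in DMEM + 10% FBS, 1% glutamine, 37 °C, 6% CO2. Cells preincubated 30 min at 37 °C in aCSF containing 10 μM PNU-120596 (final). Agonist injected at 30 s. FRET ratio (527/485 nm) followed over 120 s at 37 °C, triplicate wells. EC50 from variable-slope sigmoidal fit of mean peak ratios, normalized to the 316 μM response.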

[3] = molecular target: T3, 5-hydroxytryptamine receptor 3A (Homo sapiens) (UniProt P46098); assay: Antagonist activity at 5HT3A (unknown origin) transfected in HEK cells assessed as decrease in agonist-induced intracellular calcium release incubated for 30 mins by FRET assay; type: cell-based
T3 sequence (whole entry): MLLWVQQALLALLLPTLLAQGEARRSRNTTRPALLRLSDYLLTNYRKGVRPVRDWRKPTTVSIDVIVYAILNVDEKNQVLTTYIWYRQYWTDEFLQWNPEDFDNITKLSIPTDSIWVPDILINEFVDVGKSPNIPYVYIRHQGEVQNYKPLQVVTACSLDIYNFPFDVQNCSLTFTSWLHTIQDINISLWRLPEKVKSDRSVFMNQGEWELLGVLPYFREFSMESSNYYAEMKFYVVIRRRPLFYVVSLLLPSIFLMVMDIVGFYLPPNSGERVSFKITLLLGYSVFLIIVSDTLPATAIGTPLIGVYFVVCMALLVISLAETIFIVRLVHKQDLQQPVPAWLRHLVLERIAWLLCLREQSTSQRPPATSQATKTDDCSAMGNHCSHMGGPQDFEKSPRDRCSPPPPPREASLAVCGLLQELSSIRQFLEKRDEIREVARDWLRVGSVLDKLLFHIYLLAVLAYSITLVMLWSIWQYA
How it was run: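 CNiFER HEK cell monolayers stably expressing the receptor. Test compound at three concentrations in aCSF, preincubated 30 min at 37 °C, 6% CO2, before agonist addition: epibatidine for α4β2, 5-HT for 5-HT3A. TN-XXL FRET ratio (527/485 nm) read over 120 s at 37 °C, agonist injected at 30 s, triplicate wells. Agonist EC50 shifts fitted. KA computed as [A]/(DR−1) (competitive) or [A]/(Δmax/Δ−1) (noncompetitive). At least three independent experiments. α4β2 stoichiometry not distinguished.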

[4] = molecular target: T1, Neuronal acetylcholine receptor; alpha4/beta2 (Homo sapiens); assay: Agonist activity at human (alpha4)2 (beta2)3 nAChR expressed in Xenopus laevis oocytes assessed as increase in channel currents at 30 uM at -60 mV holding potential by two electrode voltage clamp assay; type: cell-based
How it was run: (§1)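 Two-electrode voltage clamp on oocytes at -60 mV in Ringer's (115 mM NaCl, 2.5 mM KCl, 1.8 mM CaCl2, 10 mM HEPES, 1 µM atropine, pH 7.2), 4 mL/min flow. Test compound applied 6 s, then 271 s washout. Normalized to mean of two ACh precontrols: 30 µM for α1β1εδ, 100 µM for α3β4, 100 µM for LS α4β2, 10 µM for HS α4β2.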

[5] = molecular target: T2, Neuronal acetylcholine receptor subunit alpha-7; assay: Agonist activity at human alpha7 nAChR expressed in Xenopus laevis oocytes assessed as increase in channel currents at 30 uM at -60 mV holding potential followed washout for 211 sec and then 60 uM of Ach was applied by two electrode voltage clamp assay
[6] = molecular target: T4, Neuronal acetylcholine receptor; alpha3/beta4 (Homo sapiens) (UniProt P30926+P32297); assay: Agonist activity at human alpha3beta4 nAChR expressed in Xenopus laevis oocytes assessed as increase in channel currents at 30 uM at -60 mV holding potential by two electrode voltage clamp assay; type: cell-based
How it was run: as §1

[7] = molecular target: T4, Neuronal acetylcholine receptor; alpha3/beta4 (Homo sapiens); assay: Inhibition of human alpha3beta4 nAChR expressed in Xenopus laevis oocytes assessed as increase in channel currents at 30 uM at -60 mV holding potential by two electrode voltage clamp assay; type: cell-based
[8] = molecular target: T1, Neuronal acetylcholine receptor; alpha4/beta2 (Homo sapiens); assay: Agonist activity at human (alpha4)3 (beta2)2 nAChR expressed in Xenopus laevis oocytes assessed as increase in channel currents at 30 uM at -60 mV holding potential by two electrode voltage clamp assay; type: cell-based
How it was run: as §1

[9] = molecular target: T2, Neuronal acetylcholine receptor subunit alpha-7; assay: Agonist activity at human alpha7 nAChR expressed in Xenopus laevis oocytes assessed as increase in channel currents at 30 uM at -60 mV holding potential by two electrode voltage clamp assay; type: cell-based
How it was run: (§2)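 Oocytes expressing human α7 nAChR (with human RIC-3 cDNA available), clamped at -60 mV in Ringer's pH 7.2 with 1 µM atropine, 2 mL/min flow. Drug applied 12 s, 211 s washout. Responses normalized to mean of two 60 µM ACh precontrol responses per oocyte. Data from six cells. Concentration-response data fit to the Hill equation. Sequence included 30 µM test compound, then 60 µM ACh, then 10 µM PNU-120596.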

Mus musculus [10] = organism: Mus musculus; assay: Inhibition of mouse alpha1beta1epsilondelta nAChR expressed in Xenopus laevis oocytes assessed as increase in channel currents at 30 uM at -60 mV holding potential by two electrode voltage clamp assay; type: cell-based
[11] = molecular target: T2, Neuronal acetylcholine receptor subunit alpha-7; assay: Inhibition of human alpha7 nAChR expressed in Xenopus laevis oocytes assessed as decrease in ACh-induced channel currents at -60 mV holding potential by two electrode voltage clamp assay; type: cell-based
How it was run: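 Human α7 nAChR in oocytes under two-electrode voltage clamp at -60 mV, Ringer's pH 7.2, 2 mL/min. Test compound applied 12 s with 211 s washout, then 60 µM ACh applied. ACh response normalized to the mean of two ACh precontrols per oocyte. Inhibition concentration-response curves from six cells, Hill equation fit.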

[12] = molecular target: T2, Neuronal acetylcholine receptor subunit alpha-7; assay: Agonist activity at human alpha7 nAChR expressed in Xenopus laevis oocytes assessed as increase in channel currents at -60 mV holding potential by two electrode voltage clamp assay relative Ach; type: cell-based
How it was run: as §2

Mus musculus [13] = organism: Mus musculus; assay: Agonist activity at mouse alpha1beta1epsilondelta nAChR expressed in Xenopus laevis oocytes assessed as increase in channel currents at 30 uM at -60 mV holding potential by two electrode voltage clamp assay; type: cell-based
How it was run: as §1

[14] = molecular target: T1, Neuronal acetylcholine receptor; alpha4/beta2 (Homo sapiens); assay: Inhibition of human (alpha4)3 (beta2)2 nAChR expressed in Xenopus laevis oocytes assessed as increase in channel currents at 30 uM at -60 mV holding potential by two electrode voltage clamp assay; type: cell-based
[15] = molecular target: T2, Neuronal acetylcholine receptor subunit alpha-7; assay: Agonist activity at alpha7 nAChR (unknown origin) transfected in HEK cells assessed as increase in intracellular calcium release incubated for 30 mins by FRET assay; type: cell-based
How it was run: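 Stable HEK cell line expressing α7 nAChR with TN-XXL FRET calcium biosensor (CNiFER), in DMEM with 10% FBS at 37 °C, 6% CO2. Cells preincubated 30 min at 37 °C in aCSF with PNU-120596 (10 µM final). FRET ratio (527/485 nm, 436 nm excitation) read at 37 °C over 120 s, agonist injected at 30 s, triplicate wells. EC50 from variable-slope sigmoidal fit of mean peak ratios, normalized to 316 µM response.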

[16] = molecular target: T1, Neuronal acetylcholine receptor; alpha4/beta2 (Homo sapiens); assay: Inhibition of human (alpha4)2 (beta2)3 nAChR expressed in Xenopus laevis oocytes assessed as increase in channel currents at 30 uM at -60 mV holding potential by two electrode voltage clamp assay; type: cell-based
[17] = molecular target: T2, Neuronal acetylcholine receptor subunit alpha-7; assay: Agonist activity at human alpha7 nAChR expressed in Xenopus laevis oocytes assessed as increase in channel currents at 30 uM at -60 mV holding potential in presence of 10 uM PNU-120596 by two electrode voltage clamp assay; type: cell-based
How it was run: as §2

SMILES | Ka [1] | EC50 [2] | Ka [3] | further results
COc1ccccc1-c1cc(N(Cc2ccccn2)Cc2ccccn2)nc(C(F)(F)F)n1 | 1.7 µM | 530 nM | 3.7 µM | 
COc1ccccc1-c1cc(N(Cc2ccccc2)Cc2ccccn2)nc(N)n1 | 1.3 µM | > 13300 nM | 4.1 µM | 
COc1ccccc1-c1cc(N(Cc2ccccn2)Cc2ccccn2)nc([S+](C)[O-])n1 (centres undefined) | > 10 µM | 920 nM | > 10 µM | 
COc1cccc(OC)c1-c1cc(N(Cc2ccccn2)Cc2ccccn2)nc(N)n1 | 7.1 µM | 5400 nM | > 10 µM | 
c1ccc(CN(Cc2ccccn2)c2cc(N3CCOCC3)ncn2)nc1 | > 10 µM | > 13300 nM | > 10 µM | 
COc1ccccc1-c1cc(N(Cc2ccccn2)Cc2ccccn2)nc(S(C)(=O)=O)n1 | 7.2 µM | 690 nM | > 10 µM | 
CSc1ccccc1-c1cc(N(Cc2ccccn2)Cc2ccccn2)nc(N)n1 | 4.3 µM | 240 nM | > 10 µM | 
COc1ccccc1-c1cc(N(Cc2ccccn2)Cc2ccccn2)nc(N)n1 | 6.3 µM |  | > 10 µM | Activity [4]: inactive; Activity [5]: inactive; Activity [6]: inactive; inhibition [7]: Active; Activity [8]: inactive; Activity [9]: Active; inhibition activity (active/inactive) (Mus musculus [10]): Active; IC50 [11]: 370 nM; EC50 [12]: 350 nM; Imax [12]: 0.98; Activity (Mus musculus [13]): inactive; inhibition [14]: inactive; EC50 [15]: 70 nM; inhibition [16]: inactive
Nc1nc(-c2ccsc2)cc(N(Cc2ccccn2)Cc2ccccn2)n1 | > 10 µM |  | > 10 µM | EC50 [15]: 500 nM
COc1ccc(-c2cc(N(Cc3ccccn3)Cc3ccccn3)ncn2)c(F)c1 | 3 µM | 69 nM | 5.4 µM | Activity [4]: inactive; Activity [5]: inactive; Activity [6]: inactive; inhibition [7]: Active; Activity [8]: inactive; Activity [9]: Active; inhibition activity (active/inactive) (Mus musculus [10]): Active; IC50 [11]: 1300 nM; EC50 [12]: 600 nM; Imax [12]: 0.53; Activity [17]: Active; Activity (Mus musculus [13]): inactive; inhibition [14]: inactive; inhibition [16]: inactive
COc1ccccc1-c1cc(N(Cc2ccccn2)Cc2ccccn2)nc(SC)n1 | 1.1 µM | 110 nM | 2.8 µM | 
COc1ccc(-c2cc(N(Cc3ccccn3)Cc3ccccn3)nc(N)n2)c(OC)c1 | 2.5 µM |  | > 10 µM | EC50 [15]: 70 nM
COc1ncccc1-c1cc(N(Cc2ccccn2)Cc2ccccn2)nc(N)n1 | > 10 µM | 230 nM | > 10 µM | 
COc1ccccc1-c1cc(N(Cc2ccccn2)Cc2ccccn2)ncn1 | 7.9 µM | 140 nM | > 10 µM | Activity [4]: inactive; Activity [5]: inactive; Activity [6]: inactive; inhibition [7]: Active; Activity [8]: inactive; Activity [9]: Active; inhibition activity (active/inactive) (Mus musculus [10]): Active; IC50 [11]: 3500 nM; EC50 [12]: 3350 nM; Imax [12]: 0.89; Activity [17]: Active; Activity (Mus musculus [13]): inactive; inhibition [14]: inactive; inhibition [16]: inactive
FC(F)(F)c1nc(-c2ccsc2)cc(N(Cc2ccccn2)Cc2ccccn2)n1 | 0.96 µM | 2500 nM | 3.6 µM | 
COc1ccc(-c2cc(N(Cc3ccccn3)Cc3ccccn3)nc(N)n2)c(F)c1 | 3.2 µM | 30 nM | 5.3 µM | Activity [4]: inactive; Activity [5]: inactive; Activity [6]: inactive; inhibition [7]: Active; Activity [8]: inactive; Activity [9]: Active; inhibition activity (active/inactive) (Mus musculus [10]): Active; IC50 [11]: 470 nM; EC50 [12]: 110 nM; Imax [12]: 0.84; Activity [17]: Active; Activity (Mus musculus [13]): inactive; inhibition [14]: inactive; inhibition [16]: inactive
COc1cc(F)ccc1-c1cc(N(Cc2ccccn2)Cc2ccccn2)nc(N)n1 | 4.8 µM | 120 nM | > 10 µM | 
c1ccc(CN(Cc2ccccn2)c2cc(-c3ccsc3)ncn2)nc1 | > 10 µM | 2100 nM | > 10 µM | 
CSc1nc(-c2ccsc2)cc(N(Cc2ccccn2)Cc2ccccn2)n1 | 3.4 µM | 1800 nM | 2.2 µM | 
CC(C)COc1ccccc1-c1cc(N(Cc2ccccn2)Cc2ccccn2)nc(N)n1 | 1.3 µM | 1600 nM | 5.5 µM | 
CC(C)Oc1ccccc1-c1cc(N(Cc2ccccn2)Cc2ccccn2)nc(N)n1 | 1.5 µM | 890 nM | > 10 µM | 
Fc1ccccc1-c1cc(N(Cc2ccccn2)Cc2ccccn2)ncn1 | 5.6 µM | 360 nM | 8.4 µM | 
Nc1nc(-c2ccccc2Cl)cc(N(Cc2ccccn2)Cc2ccccn2)n1 | 3.4 µM | 160 nM | > 10 µM | 

Source: ChEMBL document CHEMBL4414639, “Synthesis, Pharmacological Characterization, and Structure-Activity Relationships of Noncanonical Selective Agonists for α7 nAChRs” (J Med Chem, 2019)
